{"data": "Published values from different studies", "AKR1B1": "Aldo-keto reductase family 1 member B1 (AKR1B1, Homo sapiens, UniProt P15121)", "LATS2": "Serine/threonine-protein kinase LATS2 (LATS2, Homo sapiens, UniProt Q9NRM7)", "note": "Lines come from different studies, so protocols differ."}
{"target": "AKR1B1", "assay": "enzyme activity, inhibitor, absorbance", "IC50 [nM]": 19700, "SMILES": "COc1cc(/C=N/NC(=S)NN=Cc2cccs2)ccc1Oc1ccnc2cc(Cl)ccc12"}
{"target": "Tyrosine-protein kinase Lck (LCK, Homo sapiens, UniProt P06239)", "assay": "enzyme activity, inhibitor, TR-FRET", "IC50 [nM]": 1120, "SMILES": "COc1c(Cl)cccc1Nc1c(-c2ccncc2OC[C@@H]2COCCO2)[nH]c2c1C(=O)NCC2"}
{"target": "LATS2", "assay": "enzyme activity, inhibitor, radiometric", "IC50 [nM]": 114, "SMILES": "O=C(Nc1c[nH]nc1-c1nc2cc(CN3CCOCC3)ccc2[nH]1)NC1CC1"}
{"target": "Transient receptor potential cation channel subfamily M member 8 (TRPM8, Homo sapiens, UniProt Q7Z2W7)", "assay": "ion current, inhibitor, patch clamp", "IC50 [nM]": 12, "SMILES": "COc1cc(CN(CCN)C(=O)c2cccs2)ccc1OCc1ccccc1"}
{"target": "Endonuclease 8-like 1 (NEIL1, Homo sapiens, UniProt Q96FI4)", "assay": "enzyme activity, inhibitor", "IC50 [nM]": "> 99000", "SMILES": "Clc1ccc(Nc2ccncc2)cc1Cl"}
{"target": "LATS2", "assay": "enzyme activity, inhibitor, radiometric", "IC50 [nM]": 10, "SMILES": "OC1(c2ccc(-c3ccnc4[nH]cc(F)c34)cc2)CCCNC1 (stereo not drawn)"}
{"target": "GTPase HRas (HRAS, Homo sapiens, UniProt P01112, C181S/C184S/C186S/G12C)", "assay": "enzyme activity, inhibitor", "IC50 [nM]": 87.1, "SMILES": "C=CC(=O)N1CCN(c2nc(=O)n(-c3c(C)ccnc3C(C)C)c3nc(-c4c(O)cccc4F)c(F)cc23)[C@@H](C)C1"}
{"target": "AKR1B1", "assay": "enzyme activity, inhibitor, absorbance", "IC50 [nM]": 12900, "SMILES": "COc1cc(/C=N/NC(=S)N/N=C/c2ccc(C=O)cc2)ccc1Oc1ccnc2cc(Cl)ccc12"}
{"target": "LATS2", "assay": "enzyme activity, inhibitor, radiometric", "IC50 [nM]": 8.7, "SMILES": "C[C@@H]1CNC[C@H](C)[C@@]1(O)c1ccc(-c2ccnc3[nH]cc(F)c23)cc1"}
{"target": "AKR1B1", "assay": "enzyme activity, inhibitor, absorbance", "IC50 [nM]": 8820, "SMILES": "COc1cc(/C=N/NC(=S)N/N=C/c2ccc(Br)cc2)ccc1Oc1ccnc2cc(Cl)ccc12"}
{"target": "LATS2", "assay": "target engagement in cells, BRET", "IC50 [nM]": 5.1, "SMILES": "Cc1cc(-c2ccnc3[nH]cc(F)c23)cc(F)c1[C@@]1(O)[C@H](C)CN(C(=O)CN)C[C@@H]1C"}
{"target": "AKR1B1", "assay": "enzyme activity, inhibitor, absorbance", "IC50 [nM]": 10400, "SMILES": "COc1cc(/C=N/NC(=S)N/N=C/c2ccc(N(C)C)cc2)ccc1Oc1ccnc2cc(Cl)ccc12"}
{"target": "Tyrosine-protein kinase JAK2 (JAK2, Homo sapiens, UniProt O60674)", "assay": "enzyme activity, inhibitor, ELISA", "IC50 [nM]": 343, "SMILES": "Cc1cc2c(cc1C)N[C@H](c1ccccc1)[C@@H](O)C(=O)N2"}
{"target": "AKR1B1", "assay": "enzyme activity, inhibitor, absorbance", "IC50 [nM]": 19500, "SMILES": "COc1cc(/C=N/NC(=S)N/N=C/c2ccc(F)cc2)ccc1Oc1ccnc2cc(Cl)ccc12"}
{"target": "LATS2", "assay": "enzyme activity, inhibitor, radiometric", "IC50 [nM]": 5.6, "SMILES": "CC1CNCCC1(O)c1ccc(-c2ccnc3[nH]cc(F)c23)cc1 (stereo not drawn)"}
